ChEMBL document CHEMBL4004822, “Thienopyrimidinone Based Sirtuin-2 (SIRT2)-Selective Inhibitors Bind in the Ligand Induced Selectivity Pocket” (J Med Chem, 2017)

Target: T1, NAD-dependent protein deacetylase sirtuin-2 (Homo sapiens) (UniProt Q8IXJ6)
T1 sequence (whole entry): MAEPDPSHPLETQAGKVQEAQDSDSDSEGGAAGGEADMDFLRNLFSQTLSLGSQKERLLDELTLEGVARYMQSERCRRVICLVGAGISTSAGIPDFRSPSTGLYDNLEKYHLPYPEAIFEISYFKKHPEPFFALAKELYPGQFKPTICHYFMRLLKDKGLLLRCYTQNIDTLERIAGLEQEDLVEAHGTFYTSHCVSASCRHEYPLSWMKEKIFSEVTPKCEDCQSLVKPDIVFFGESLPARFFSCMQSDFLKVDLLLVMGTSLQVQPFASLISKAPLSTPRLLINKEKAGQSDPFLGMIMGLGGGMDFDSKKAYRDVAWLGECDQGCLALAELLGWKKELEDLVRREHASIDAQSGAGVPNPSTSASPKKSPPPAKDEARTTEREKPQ
Experiment: Inhibition of recombinant human C-terminal His-tagged SIRT2 (50 to 389 end residues) expressed in Escherichia coli at 10 uM using p53 derived (379 to 382 residues) fluorogenic peptide substrate RHKK(Ac)-AMC preincubated for 10 mins followed by substrate addition in presence of NAD+ by fluorescence assay relative to control
Procedure, shortened: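 Two-step fluorogenic assay with p53 379–382 RHKK(Ac)-AMC. Compound (from 10 mM DMSO stock) preincubated ~10 min with human SIRT before substrate addition. Developer then releases fluorophore, read at ex 360/em 460 nm.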

SMILES | inhibition
O=c1c2c3c(sc2ncn1Cc1cccc2ccccc12)CC(NCc1ccc(Cl)cc1)CC3 (stereo not given) | 64%
O=c1c2c3c(sc2ncn1Cc1cccc(-c2ccccc2)c1)CC(NCc1cccc(F)c1)CC3 (stereo not given) | 63%
COc1cccc(Cn2cnc3sc4c(c3c2=O)CCC(NCC2CCCCC2)C4)c1 (stereo not given) | 62%
COc1cccc(Cn2cnc3sc4c(c3c2=O)CCC(NCC2CCCO2)C4)c1 (stereo not given) | 3%
COc1ccc2ccccc2c1Cn1cnc2sc3c(c2c1=O)CCC(NCc1ccc(C#N)cc1)C3 (stereo not given) | 75%
COc1ccc2ccccc2c1Cn1cnc2sc3c(c2c1=O)CCC(NCCNC(C)=O)C3 (stereo not given) | 44%
O=c1c2c3c(sc2ncn1Cc1cccc2ccccc12)CC(NC1CCOCC1)CC3 (stereo not given) | 59%
O=c1c2c3c(sc2ncn1Cc1ccc2ccccc2c1)CC(NCc1ccccc1F)CC3 (stereo not given) | 51%
O=c1c2c3c(sc2ncn1Cc1ccccc1)CC(NCc1cncnc1)CC3 (stereo not given) | 18%
COc1ccc(NC2CCc3c(sc4ncn(Cc5cccc6ccccc56)c(=O)c34)C2)cc1 (stereo not given) | 52%
COc1ccc(CNC2CCc3c(sc4ncn(Cc5ccccc5)c(=O)c34)C2)cn1 (stereo not given) | 48%
Cc1cccc(NC2CCc3c(sc4ncn(Cc5cccc6cccnc56)c(=O)c34)C2)c1 (stereo not given) | 62%
O=c1c2c3c(sc2ncn1Cc1ccc2ccccc2c1)CC(NC1CCc2ccccc21)CC3 (stereo not given) | 60%
COc1ccccc1Cn1cnc2sc3c(c2c1=O)CCC(NCC1CCCO1)C3 (stereo not given) | 27%
COc1cccc(NC2CCc3c(sc4ncn(Cc5cccc(-c6ccccc6)c5)c(=O)c34)C2)c1 (stereo not given) | 30%
O=c1c2c3c(sc2ncn1Cc1cccc2cccnc12)CC(NCCN1CCCC1)CC3 (stereo not given) | 29%
O=c1c2c3c(sc2ncn1Cc1cccc(-c2ccccc2)c1)CC(Nc1ccc2c(c1)OCO2)CC3 (stereo not given) | 33%
O=c1c2c3c(sc2ncn1Cc1cccc2ccccc12)CC(NCc1cccc(F)c1)CC3 (stereo not given) | 65%
CC(=O)NCCNC1CCc2c(sc3ncn(Cc4cccc(-c5ccccc5)c4)c(=O)c23)C1 (stereo not given) | 65%
COc1cccc(Cn2cnc3sc4c(c3c2=O)CCC(NCc2cncnc2)C4)c1 (stereo not given) | 18%
COc1ccc(CNC2CCc3c(sc4ncn(Cc5ccccc5OC)c(=O)c34)C2)cc1 (stereo not given) | 67%
COc1ccccc1Cn1cnc2sc3c(c2c1=O)CCC(NCc1ccco1)C3 (stereo not given) | 43%
COc1cccc(Cn2cnc3sc4c(c3c2=O)CCC(NCc2ccccc2Cl)C4)c1 (stereo not given) | 68%
COc1cccc(CNC2CCc3c(sc4ncn(Cc5ccc6ccccc6c5)c(=O)c34)C2)c1 (stereo not given) | 51%

SMILES | inhibition
COc1ccc2ccccc2c1Cn1cnc2sc(CCN)c(C)c2c1=O | 25%
O=c1c2c3c(sc2ncn1Cc1ccccc1)CC(NCc1ccccc1)CC3 (stereo not given) | 57%
O=c1c2c3c(sc2ncn1Cc1ccc2ccccc2c1)CC(NCC1CCOC1)CC3 (stereo not given) | 58%
COCCNC1CCc2c(sc3ncn(Cc4cccc5cccnc45)c(=O)c23)C1 (stereo not given) | 41%
O=c1c2c3c(sc2ncn1Cc1ccc2ccccc2c1)CC(NC1CCOCC1)CC3 (stereo not given) | 52%
COc1ccccc1NC1CCc2c(sc3ncn(Cc4c(OC)ccc5ccccc45)c(=O)c23)C1 (stereo not given) | 29%
COc1ccc2ccccc2c1Cn1cnc2sc(CCNCC3CCOC3)c(C)c2c1=O (stereo not given) | 65%
COc1ccc2ccccc2c1Cn1cnc2sc3c(c2c1=O)CCC(NC1CCc2ccccc21)C3 (stereo not given) | 59%
COc1cccc(NC2CCc3c(sc4ncn(Cc5cccc6cccnc56)c(=O)c34)C2)c1 (stereo not given) | 67%
O=c1c2c3c(sc2ncn1Cc1cccc2cccnc12)CC(NCc1cncnc1)CC3 (stereo not given) | 75%
O=c1c2c3c(sc2ncn1Cc1cccc2cccnc12)CC(NCCN1CCOCC1)CC3 (stereo not given) | 53%
O=c1c2c3c(sc2ncn1Cc1ccccc1)CC(NC1CCc2ccccc21)CC3 (stereo not given) | 59%
COc1ccc(Cn2cnc3sc4c(c3c2=O)CCC(NCc2ccccc2Cl)C4)c2ccccc12 (stereo not given) | 65%
O=c1c2c3c(sc2ncn1Cc1cccc(-c2ccccc2)c1)CC(Nc1ccc(F)cc1)CC3 (stereo not given) | 52%
COc1ccccc1Cn1cnc2sc3c(c2c1=O)CCC(NCc1c(C)nn(C)c1C)C3 (stereo not given) | 37%
COc1ccc2ccccc2c1Cn1cnc2sc3c(c2c1=O)CCC(Nc1ccc(F)cc1)C3 (stereo not given) | 44%
O=c1c2c3c(sc2ncn1Cc1ccccc1)CC(NCCc1ccncc1)CC3 (stereo not given) | 18%
COc1ccc(Cn2cnc3sc4c(c3c2=O)CCC(NCC2CCOC2)C4)c2ccccc12 (stereo not given) | 70%
O=c1c2c3c(sc2ncn1Cc1cccc2cccnc12)CC(NCC1CCOC1)CC3 (stereo not given) | 60%
O=c1c2c3c(sc2ncn1Cc1cccc2ccccc12)CC(NC1CCCc2ccccc21)CC3 (stereo not given) | 51%
COc1ccc2ccccc2c1Cn1cnc2sc3c(c2c1=O)CCC(NCc1ccccc1F)C3 (stereo not given) | 64%
COc1ccccc1CCNC1CCc2c(sc3ncn(Cc4ccc(OC)c5ccccc45)c(=O)c23)C1 (stereo not given) | 69%
COc1cccc(CNC2CCc3c(sc4ncn(Cc5ccccc5)c(=O)c34)C2)c1 (stereo not given) | 48%
COc1ccccc1Cn1cnc2sc3c(c2c1=O)CCC(NCCc1cccnc1)C3 (stereo not given) | 38%

SMILES | inhibition
COc1ccc2ccccc2c1Cn1cnc2sc3c(c2c1=O)CCC(NC1CCCc2ccccc21)C3 (stereo not given) | 34%
COc1cccc(Cn2cnc3sc4c(c3c2=O)CCC(NC2CCc3ccccc32)C4)c1 (stereo not given) | 64%
COc1ccc2ccccc2c1Cn1cnc2sc3c(c2c1=O)CCC(NCc1ccccc1Cl)C3 (stereo not given) | 40%
COCCNC1CCc2c(sc3ncn(Cc4c(OC)ccc5ccccc45)c(=O)c23)C1 (stereo not given) | 44%
COc1ccccc1Cn1cnc2sc3c(c2c1=O)CCC(NCc1ccccn1)C3 (stereo not given) | 35%
COc1cccc(NC2CCc3c(sc4ncn(Cc5ccc6ccccc6c5)c(=O)c34)C2)c1 (stereo not given) | 37%
COc1ccccc1Cn1cnc2sc3c(c2c1=O)CCC(NCCc1ccncc1)C3 (stereo not given) | 26%
COc1cccc(NC2CCc3c(sc4ncn(Cc5cccc6ccccc56)c(=O)c34)C2)c1 (stereo not given) | 46%
O=c1c2c3c(sc2ncn1Cc1cccc(-c2ccccc2)c1)CC(NCc1cccs1)CC3 (stereo not given) | 66%
O=c1c2c3c(sc2ncn1Cc1ccc2ccccc2c1)CC(NCc1cccs1)CC3 (stereo not given) | 62%
O=c1c2c3c(sc2ncn1Cc1cccc2cccnc12)CC(Nc1ccc2c(c1)OCO2)CC3 (stereo not given) | 76%
O=c1c2c3c(sc2ncn1Cc1ccccc1)CC(NCC1CCCCC1)CC3 (stereo not given) | 56%
O=c1c2c3c(sc2ncn1Cc1cccc2cccnc12)CC(NCc1ccccc1F)CC3 (stereo not given) | 49%
COc1cccc(Cn2cnc3sc4c(c3c2=O)CCC(NCCc2cccnc2)C4)c1 (stereo not given) | 40%
COc1ccc(CNC2CCc3c(sc4ncn(Cc5ccccc5OC)c(=O)c34)C2)cn1 (stereo not given) | 56%
COCCNC1CCc2c(sc3ncn(Cc4ccc(OC)c5ccccc45)c(=O)c23)C1 (stereo not given) | 70%
COc1ccccc1CCNC1CCc2c(sc3ncn(Cc4cccc(-c5ccccc5)c4)c(=O)c23)C1 (stereo not given) | 65%
O=c1c2c3c(sc2ncn1Cc1cccc2ccccc12)CC(NCc1cccs1)CC3 (stereo not given) | 54%
Cc1noc(C)c1CNC1CCc2c(sc3ncn(Cc4ccc5ccccc5c4)c(=O)c23)C1 (stereo not given) | 67%
COc1ccc(Cn2cnc3sc4c(c3c2=O)CCC(NCc2cccc(F)c2)C4)c2ccccc12 (stereo not given) | 59%
O=c1c2c3c(sc2ncn1Cc1ccc2ccccc2c1)CC(NCCN1CCOCC1)CC3 (stereo not given) | 47%
COc1ccc2ccccc2c1Cn1cnc2sc3c(c2c1=O)CCC(NCCN1CCOCC1)C3 (stereo not given) | 70%
